Test results taken from paper PMC6038876 (Drug Design, Development and Therapy, 2018).
Values after ≈ are worked out from the molar mass of the structure shown. One block for each compound: values may come before it.

Assays:
[1] = Kinetic solubility study of SNMSDs and EDR in SIF pH 6.8; assay type: physicochemical
[2] = In vitro dissolution study; assay type: physicochemical
In short: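 USP type II (paddle) apparatus at 37°C and 50 rpm, with 900 mL of SGF (pH 1.2) or SIF (pH 6.8). Samples were taken at 5, 15, 30, 45, 60, 90 and 120 min, with media replaced, then passed through a 0.45 µm filter and diluted with mobile phase as needed. They were quantified by HPLC-UV at 240 nm (water:methanol:acetic acid 100:100:1, 1 mL/min). Release data were fitted to zero-order, first-order, Higuchi, Hixson–Crowell and Korsmeyer–Peppas models. f1 and f2 were calculated comparing the unformulated and formulated drug profiles.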

[3] = pH 8–10; cited from earlier work
[4] = cited from earlier work
P-glycoprotein (Pgp) = conditions: cited from earlier work
UGT enzymes = conditions: cited from earlier work
[5] = Solubility of EDR, PM and NEF in simulated body fluids and water
[6] = Miscibility study: solubility of EDR in polymeric carrier solutions; conditions: 10% (w/v) polymer in water
[7] = tested on: glucuronidation of EDR in rat liver microsomes; experiment: Microsomal incubation assay of EDR glucuronidation; assay type: in vitro ADME; conditions: SOL 1%
[8] = dissolution profiles in SGF vs SIF

solubility [1]: 2290 ± 320 µg/mL (≈ 13.1 mM)
release kinetic model followed ([2]; SGF): Hixson–Crowell
release kinetics: First order ([2]; SGF): 0.834
release kinetics: Higuchi matrix ([2]; SGF): 0.8501
release kinetics: Hixson–Crowell ([2]; SGF): 0.9216
release kinetics: Korsmeyer–Peppas ([2]; SGF): 0.8636
release kinetics: Zero order ([2]; SGF): 0.6077
release / dissolution in SGF ([2]; SGF (pH 1.2), within 15 min): 100%
release kinetic model followed ([2]; SIF): Korsmeyer–Peppas
release kinetics: First order ([2]; SIF): 0.9609
release kinetics: Higuchi matrix ([2]; SIF): 0.97
release kinetics: Hixson–Crowell ([2]; SIF): 0.9718
release kinetics: Korsmeyer–Peppas ([2]; SIF): 0.9895
release kinetics: Zero order ([2]; SIF): 0.7947
release mechanism ([2]; SIF): anomalous transport (non-Fickian)
release in SIF ([2]; SIF (pH 6.8), in 120 min): 85%
f1 value (dissimilarity factor) [2, 8]: 26
f2 value (similarity factor) [2, 8]: 14
dissolution ([2]; within 15 min in the 900 mL of dissolution media): 100%
solubility in SGF (pH 1.2) compared to solubility in water ([5]; SGF pH 1.2): 4.46 fold
solubility in SIF compared to solubility in water ([5]; SIF pH 6.8 and 7.4): insignificant difference
Compound: CC1=NN(c2ccccc2)C(=O)C1 [EDR, 3-methyl-1-phenyl-2-pyrazolin-5-one]
degradation at alkaline conditions [3]: dramatic degradation
solubility in SGF [4]: 8.26 ± 1.42 mg/mL (≈ 47.4 mM)
substrate of P-glycoprotein (Pgp) (P-glycoprotein (Pgp)): substrate
substrate of UGT enzymes (UGT enzymes): substrate

improvement in the aqueous solubility of EDR [6]: 3.49 fold
Compound: hydroxypropyl-β-cyclodextrin [HP-β-CD]

inhibitory effect on glucuronidation of EDR [7]: 37.56%
Compound: CC1(C)C2CCC1(C)C(O)C2 (stereo not drawn) [borneol]
